Laboratory results from ChEMBL document CHEMBL1137695, “Towards an efficient prodrug of the alkylating metabolite monomethyltriazene: synthesis and stability of N-acylamino acid derivatives of triazenes” (Eur J Med Chem, 2009).

Assays:
[1] = Stability in phosphate buffer assessed as half life at pH 7.7 by HPLC; format: physicochemical
How it was run: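 Incubation at 37 °C in 0.066 M pH 7.7 isotonic phosphate buffer. Samples injected directly onto HPLC (acetonitrile:water 20:80 to 50:50, detection 290 nm). Half-life calculated from decline in substrate concentration; mean of at least 2 determinations ± SD.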

[2] = Stability in 80% human plasma assessed as half life by HPLC; format: ADME, cell-free
How it was run: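 Plasma pooled from seven healthy donors, stored at −18 °C. Incubation at 37 °C in 80% plasma diluted with 0.066 M pH 7.4 isotonic phosphate buffer. Aliquots taken over time, diluted with acetonitrile, centrifuged, supernatant analysed by HPLC at 290 nm. t1/2 fitted from substrate loss; mean of at least 3 determinations ± SD.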

[3] = Octanol-phosphate buffer partition coefficient at pH 7.4 by HPLC; format: physicochemical
How it was run: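 Octanol and pH 7.4 phosphate buffer, each pre-saturated with the other, at 25 °C. Compound dissolved in octanol, then shaken with buffer for 30 min to equilibrium. Each phase analysed separately by HPLC (acetonitrile:water 20:80 to 50:50, 290 nm). P taken as ratio of octanol to buffer peak areas. Mean of at least 3 determinations ± SD.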

half-life [1]	half-life [2]	logD [3]	SMILES
7.6 h	1.2 h	1.1	CC(=O)NCC(=O)N(C)/N=N/c1ccc(C#N)cc1
25.5 h	5.7 h	2.8	CC(=O)N[C@@H](C)C(=O)N(C)/N=N/c1ccc(Br)cc1
9.2 h	1.6 h	3.04	C[C@H](NC(=O)c1ccccc1)C(=O)N(C)/N=N/c1ccc(C#N)cc1
13.9 h	2.3 h	1.51	CC(=O)N[C@@H](C)C(=O)N(C)/N=N/c1ccc(C(C)=O)cc1
46.5 h	15.1 h	2.45	CC(=O)N[C@@H](C)C(=O)N(C)/N=N/c1ccc(C)cc1
15.7 h	4.6 h	2.52	CCOC(=O)c1ccc(/N=N/N(C)C(=O)[C@H](C)NC(C)=O)cc1
9.1 h	1.1 h	2.28	CCCC(=O)N[C@@H](C)C(=O)N(C)/N=N/c1ccc(C#N)cc1
18.4 h	7.6 h	0.69	CC(=O)N[C@@H](C)C(=O)N(C)/N=N/c1ccc(C(N)=O)cc1
84.3 h	5.7 h	2.18	CC(=O)N[C@H](C(=O)N(C)/N=N/c1ccc(C#N)cc1)C(C)C
13.9 h	2.4 h	2.76	CC(=O)N[C@@H](Cc1ccccc1)C(=O)N(C)/N=N/c1ccc(C#N)cc1
10.1 h	1.3 h	1.87	CCC(=O)N[C@@H](C)C(=O)N(C)/N=N/c1ccc(C#N)cc1
9.8 h	1 h	1.41	CC(=O)N[C@@H](C)C(=O)N(C)/N=N/c1ccc(C#N)cc1
